Data published in ChEMBL document CHEMBL3877280, “Discovery of novel rivastigmine-hydroxycinnamic acid hybrids as multi-targeted agents for Alzheimer's disease” (Eur J Med Chem, 2017).
Calls of active or inactive are those of the source. The rule behind the calls is not given here.

Key:
[1] = target: Amyloid-beta precursor protein (Homo sapiens) (UniProt P05067); test: Inhibition of HFIP-pretreated amyloid beta (1 to 42) (unknown origin) self-induced aggregation at 10 uM after 24 hrs by thioflavin-T fluorescence assay relative to control
Chain of Amyloid-beta precursor protein (Homo sapiens) (P05067 whole entry): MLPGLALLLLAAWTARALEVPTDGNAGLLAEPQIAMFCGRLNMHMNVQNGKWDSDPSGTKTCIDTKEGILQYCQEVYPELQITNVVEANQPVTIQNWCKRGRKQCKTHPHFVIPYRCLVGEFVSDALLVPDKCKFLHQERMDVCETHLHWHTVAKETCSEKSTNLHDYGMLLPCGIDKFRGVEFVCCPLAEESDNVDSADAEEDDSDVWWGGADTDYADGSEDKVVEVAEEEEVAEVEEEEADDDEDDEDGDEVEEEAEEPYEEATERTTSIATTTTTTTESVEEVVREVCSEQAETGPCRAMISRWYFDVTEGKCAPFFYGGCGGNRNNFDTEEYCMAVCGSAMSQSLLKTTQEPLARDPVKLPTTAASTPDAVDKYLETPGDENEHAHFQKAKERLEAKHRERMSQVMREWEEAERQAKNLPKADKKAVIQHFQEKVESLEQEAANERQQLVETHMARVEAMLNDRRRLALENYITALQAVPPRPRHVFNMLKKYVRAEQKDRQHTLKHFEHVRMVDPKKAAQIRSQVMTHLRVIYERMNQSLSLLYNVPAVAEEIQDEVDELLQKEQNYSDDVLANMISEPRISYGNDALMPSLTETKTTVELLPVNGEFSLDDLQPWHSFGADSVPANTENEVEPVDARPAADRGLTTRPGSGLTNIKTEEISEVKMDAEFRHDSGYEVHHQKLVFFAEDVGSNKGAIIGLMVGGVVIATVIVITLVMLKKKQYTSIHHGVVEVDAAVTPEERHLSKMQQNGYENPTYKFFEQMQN

[2] = target: Cholinesterase (Homo sapiens) (UniProt P06276); test: Inhibition of BuChE (unknown origin) at 1 uM using acetylthiocholine iodide as substrate preincubated for 60 mins followed by substrate addition measured after 5 mins by Ellman's method relative to control
Chain of Cholinesterase (Homo sapiens) (P06276 whole entry): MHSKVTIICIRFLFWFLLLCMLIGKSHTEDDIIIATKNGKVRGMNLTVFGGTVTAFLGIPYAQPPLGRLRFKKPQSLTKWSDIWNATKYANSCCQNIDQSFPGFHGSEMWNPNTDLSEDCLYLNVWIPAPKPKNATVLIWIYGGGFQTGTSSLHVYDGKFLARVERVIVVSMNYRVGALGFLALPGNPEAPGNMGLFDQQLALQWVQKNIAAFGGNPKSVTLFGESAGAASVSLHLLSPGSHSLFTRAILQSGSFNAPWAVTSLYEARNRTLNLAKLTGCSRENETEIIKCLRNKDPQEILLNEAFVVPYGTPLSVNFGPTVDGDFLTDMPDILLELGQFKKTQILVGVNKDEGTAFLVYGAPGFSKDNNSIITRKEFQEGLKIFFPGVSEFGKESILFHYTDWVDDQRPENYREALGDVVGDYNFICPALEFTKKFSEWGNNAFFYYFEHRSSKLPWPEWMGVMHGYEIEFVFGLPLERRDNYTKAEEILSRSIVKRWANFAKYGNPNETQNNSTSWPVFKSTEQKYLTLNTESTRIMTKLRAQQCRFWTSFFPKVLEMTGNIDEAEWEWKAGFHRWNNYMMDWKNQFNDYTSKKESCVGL
Summary of the method: (§1)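 Ellman method at 37 °C. BuChE stock made in 0.1% gelatin, diluted to 0.13-0.100 AU/min. Enzyme preincubated with compound for 60 min in 0.1 M phosphate pH 8.0 with 40 µM DTNB, then 20 µM acetylthiocholine iodide added. A412 rate followed for 5 min against an enzyme-free blank; triplicates; percent inhibition from rates.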

[3] = target: Cholinesterase (Homo sapiens) (UniProt P06276); test: Inhibition of BuChE (unknown origin) at 5 uM using acetylthiocholine iodide as substrate preincubated for 60 mins followed by substrate addition measured after 5 mins by Ellman's method relative to control; summary of the method: as §1
[4] = Antioxidant activity assessed as DPPH radical scavenging activity at 10 uM incubated under dark condition for 60 mins by spectrophotometric method relative to control; assay type: functional
Summary of the method: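 DPPH scavenging: compound at 10 µM final added to DPPH in ethanol (100 µM final), kept in dark at 25-26 °C for 60 min under dim light. Absorbance read at 517 nm. Capacity = (A1 − A2)/A1 × 100%, with A1 the control absorbance.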

Mus musculus [5] = organism: Mus musculus; test: Cytotoxicity against mouse HT22 cells assessed as reduction in cell viability at 10 uM after 24 hrs by MTT assay; assay type: toxicity, cell-based; conditions: ht-22, 24 h
Summary of the method: (§2)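 HT22 cells grown in DMEM + 10% FBS at 37 °C, 5% CO2, seeded at 10,000 cells/well. Exposed to compound for 24 h; vehicle-only controls. Viability by MTT, mean ± SEM, n = 6.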

Mus musculus [6] = organism: Mus musculus; test: Cytotoxicity against mouse HT22 cells assessed as reduction in cell viability at 100 uM after 24 hrs by MTT assay; assay type: toxicity, cell-based; conditions: ht-22, 24 h; summary of the method: as §2
HT-22 = test: Cytoprotective activity against H2O2-induced cell death in mouse HT22 cells assessed as increase in cell viability at 10 to 30 uM preincubated for 30 mins followed by H2O2 addition measured after 24 hrs by MTT assay; assay type: functional, cell-based
Summary of the method: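 HT22 cells (DMEM/10% FBS, 10,000 cells/well) pretreated with compound for 30 min, then 500 µM H2O2 for 24 h. Viability by MTT; vehicle controls; mean ± SEM, n = 6.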

[7] = Copper chelating activity assessed as Cu2+-compound complex formation by measuring bathochromic shift at 10 uM after 30 mins by UV-Visible spectrometric method
Summary of the method: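 CuCl2 in water and compound (methanol stock diluted in PBS) brought up in absolute ethanol. Mixture stood 30 min at room temperature, then absorption spectrum recorded at room temperature.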

[8] = Cytoprotective activity against glutamate-induced cell death in mouse HT22 cells assessed as cell viability at 10 to 30 uM preincubated for 30 mins followed by H2O2 addition measured after 24 hrs by MTT assay; assay type: functional, HT-22
Summary of the method: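 HT22 cells (DMEM/10% FBS, 10,000 cells/well) pretreated with compound for 30 min, then 2 mM glutamate for 24 h. Viability by MTT; vehicle controls; mean ± SEM, n = 6.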

Q: Which inhibition [1] does the source give for `Nc1c(/N=N/c2ccc(-c3ccc(/N=N/c4cc(S(=O)(=O)O)c5ccccc5c4N)cc3)cc2)cc(S(=O)(=O)O)c2ccccc12` here?
A: 86.5%

Q: What does the source list for `CCN(C)C(=O)Oc1cccc([C@H](C)N(C)C)c1`?
A: inhibition [2]: 61%; inhibition [3]: 93%

Q: For `CCN(C)C(=O)Oc1cccc(CCNC(=O)/C=C/c2ccc(O)c(O)c2)c1`, which inhibition [2] is on record?
A: 76.3%

Q: What about the inhibition [3] of the same compound?
A: 92%

Q: What about the Activity [4] of the same compound?
A: 51.7%

Q: And the inhibition [1]?
A: 85.3%

Q: What about the Activity (Mus musculus [5]) of the same compound?
A: Non-Toxic

Q: And the Activity (Mus musculus [6])?
A: Toxic

Q: And the Activity (HT-22)?
A: Active

Q: What about the Activity [7] of the same compound?
A: Active

Q: With `O=C(O)/C=C/c1ccc(O)c(O)c1` as the compound, how does the Activity [4] read?
A: 64.6%

Q: With `CCN(C)C(=O)Oc1cccc(NC(=O)/C=C/c2ccc(O)c(OC)c2)c1` as the compound, how does the inhibition [2] read?
A: 98%

Q: What about the inhibition [3] of the same compound?
A: 98.3%

Q: And the Activity [4]?
A: 19.5%

Q: And the inhibition [1]?
A: 13.2%

Q: What about the Activity (Mus musculus [5]) of the same compound?
A: Non-Toxic

Q: And the Activity (Mus musculus [6])?
A: Toxic

Q: And the Activity (HT-22)?
A: Active

Q: With `CCN(C)C(=O)Nc1cccc(NC(=O)/C=C/c2ccc(O)c(O)c2)c1` as the compound, how does the inhibition [2] read?
A: 13.8%

Q: And the inhibition [3]?
A: 24.4%

Q: What about the Activity [4] of the same compound?
A: 64.7%

Q: What about the inhibition [1] of the same compound?
A: 82.5%

Q: What about the Activity (Mus musculus [5]) of the same compound?
A: Non-Toxic

Q: What about the Activity (Mus musculus [6]) of the same compound?
A: Toxic

Q: And the Activity [8]?
A: 56.9%

Q: And the Activity (HT-22)?
A: Active

Q: Which inhibition [2] does the source give for `CCN(C)C(=O)Oc1cccc(NC(=O)/C=C/c2ccc(O)c(O)c2)c1` here?
A: 49.6%

Q: And the inhibition [3]?
A: 91%

Q: What about the Activity [4] of the same compound?
A: 37%

Q: And the inhibition [1]?
A: 73.2%

Q: What about the Activity (Mus musculus [5]) of the same compound?
A: Non-Toxic

Q: And the Activity (Mus musculus [6])?
A: Toxic

Q: And the Activity [8]?
A: 52.9%

Q: And the Activity (HT-22)?
A: Active

Q: Which inhibition [2] does the source give for `CCN(C)C(=O)Oc1cccc(CNC(=O)/C=C/c2ccc(O)c(OC)c2)c1` here?
A: 87.9%

Q: And the inhibition [3]?
A: 97.9%

Q: And the Activity [4]?
A: 17.9%

Q: What about the inhibition [1] of the same compound?
A: 3.2%

Q: And the Activity (Mus musculus [5])?
A: Non-Toxic

Q: And the Activity (Mus musculus [6])?
A: Toxic

Q: With `COc1cc(/C=C/C(=O)O)ccc1O` as the compound, how does the Activity [4] read?
A: 19.9%

Q: With `CCN(C)C(=O)Nc1cccc(NC(=O)/C=C/c2ccc(O)c(OC)c2)c1` as the compound, how does the inhibition [2] read?
A: 19.4%

Q: And the inhibition [3]?
A: 36.6%

Q: What about the Activity [4] of the same compound?
A: 24.1%

Q: And the inhibition [1]?
A: 2.2%

Q: And the Activity (Mus musculus [5])?
A: Non-Toxic

Q: And the Activity (Mus musculus [6])?
A: Toxic

Q: What about the Activity (HT-22) of the same compound?
A: Active

Q: With `CCN(C)C(=O)Oc1cccc(CNC(=O)/C=C/c2ccc(O)c(O)c2)c1` as the compound, how does the inhibition [2] read?
A: 80.8%

Q: And the inhibition [3]?
A: 97%

Q: What about the Activity [4] of the same compound?
A: 69.7%

Q: What about the inhibition [1] of the same compound?
A: 77.6%

Q: And the Activity (Mus musculus [5])?
A: Non-Toxic

Q: What about the Activity (Mus musculus [6]) of the same compound?
A: Toxic

Q: And the Activity (HT-22)?
A: Active

Q: Which inhibition [2] does the source give for `CCN(C)C(=O)Oc1cccc(CCNC(=O)/C=C/c2ccc(O)c(OC)c2)c1` here?
A: 72.3%

Q: What about the inhibition [3] of the same compound?
A: 96.6%

Q: What about the Activity [4] of the same compound?
A: 18.1%

Q: What about the inhibition [1] of the same compound?
A: 2.2%

Q: What about the Activity (Mus musculus [5]) of the same compound?
A: Non-Toxic

Q: And the Activity (Mus musculus [6])?
A: Toxic

Q: And the Activity (HT-22)?
A: Active
